Assay results gathered from unrelated publications.
Target: 1-phosphatidylinositol 3-phosphate 5-kinase (PIKFYVE, Homo sapiens, UniProt Q9Y2I7)

CN(c1ccnc(CNc2nc(Nc3ccc4c(c3)CC(=O)N4)ncc2C(F)(F)F)n1)S(C)(=O)=O  remaining binding (cell-free assay, competition with immobilised ligand; 1 µM): 100%
FC(F)(F)Oc1cccc(-c2cnc3ccc(-c4ccncc4)nn23)c1  remaining binding (cell-free assay, competition with immobilised ligand; 5 µM): 2.4%
CN([C@@H]1CCc2c(CC(=O)O)c3ccccc3n2C1)S(=O)(=O)c1ccc(F)cc1  remaining binding (cell-free assay, competition with immobilised ligand; 1 µM): 100%
Cc1cnc(Nc2ccc(C(=O)N3CCC(N4CCCC4)CC3)cc2)nc1-c1cc2ccccc2s1  remaining binding (binding, competition with immobilised ligand; 1 µM): 79%
CN1CCN(c2cnc3c(C4CCN(C(=O)c5ccc(OC(F)(F)F)cc5N)CC4)ncnc3c2)CC1  remaining binding (cell-free assay, competition with immobilised ligand; 1 µM): 98%
CN(C)c1ncc(F)c(-c2cnn3ncccc23)n1  remaining binding (binding; 1 µM): 100%
O=C(NCCCN1CCOCC1)c1ccc(Nc2nccc(-c3cc4ccccc4s3)n2)cc1  remaining binding (binding, competition with immobilised ligand; 1 µM): 0.3%
C[C@H]1CCN(c2nccc(-c3cnn4ncccc34)n2)C1  remaining binding (binding; 1 µM): 100%
O=C(NCC1CCOCC1)c1n[nH]cc1NC(=O)c1c(F)cccc1F  remaining binding (binding, competition with immobilised ligand; 1 µM): 100%
COc1ncc2cc3ccccc3nc2c1C#N  remaining binding (cell-free assay, competition with immobilised ligand; 5 µM): 90%
COc1cnc(Nc2cccc(S(N)(=O)=O)c2)nc1N1CCN(c2ccccc2)CC1  remaining binding (binding, competition with immobilised ligand; 1 µM): 85%
CN(C)c1nccc(-c2cnn3ncccc23)n1  remaining binding (binding; 1 µM): 100%
CS(=O)(=O)N1CCCC(NC(=O)[C@H](CCC2CCCCC2)NC(=O)c2ccc(CNc3ncnc4c3nnn4-c3ccccc3)cc2)C1 (stereo partly shown)  remaining binding (cell-free assay, competition with immobilised ligand; 0.1 µM): 61%
CC1CCCN1c1nccc(-c2cnn3ncccc23)n1 (stereo not shown)  remaining binding (binding; 1 µM): 100%
c1cncc(-c2cccc(Nc3nccc(NC4CCCCC4)n3)c2)c1  remaining binding (binding, competition with immobilised ligand; 10 µM): 29%
F[C@@H]1CCN(c2nccc(-c3cnn4ncccc34)n2)C1  remaining binding (binding; 1 µM): 82%
COc1cccc(CNC(=O)c2nc3scc(COCc4ccc(C(=O)O)cc4)c3c(=O)[nH]2)c1  remaining binding (cell-free assay, competition with immobilised ligand; 1 µM): 100%
N[C@@H]1CCN(c2nccc(-c3cnn4ncccc34)n2)C1  remaining binding (binding; 1 µM): 78%
O=C(c1ccc(Nc2ncc(Cl)c(-c3ccc(Cl)s3)n2)cc1)N1CCC(N2CCCC2)CC1  remaining binding (binding, competition with immobilised ligand; 1 µM): 32%
